Assays:
[1] = Selectivity index, ratio of CC50 for human RD cells to EC50 for Enterovirus D68 US/KY/14-18953 infected in human RD cells; type: toxicity, cell-based; conditions: read-out: Ratio CC50/EC50
RD = assay: Cytotoxicity against human RD cells after 3 days by neutral red dye-based photometric method; type: cell-based; conditions: rd, 72 h
enterovirus D68 = assay: Antiviral activity against Enterovirus D68 US/KY/14-18953 infected in human RD cells assessed as inhibition of virus-induced cytopathic effect incubated for 5 mins under shaking condition and measured after 3 days by neutral red dye-based photometric method; type: functional, organism-based; conditions: Enterovirus D, US/KY/14-18953, RD
Outline: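 RD cells seeded one day ahead to ~90% confluence, PBS (Mg/Ca) wash, infected at ~MOI 0.01 with EV-D68 in DMEM/2% FBS/30 mM MgCl2 at 33 °C, 5% CO2. Compounds and 1% P/S added after 1 h. Plates shaken ~5 min, held 3 days, viable cells stained with neutral red (66 µg/ml), A540 read. EC50 from dose-response fits, triplicates.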

Work on `CCN(CC)CCNC(=O)c1cc(-c2ccc(OC)cc2)nc2ccccc12` yielded a selectivity ratio [1] of 13.2, a CC50 (RD) of 31.6 µM and an EC50 (enterovirus D68) of 2.4 µM.
In the case of `NNC(=O)c1cc(-c2ccccc2)nc2ccccc12`, the selectivity ratio [1] is reported as > 3, the CC50 (RD) is reported as > 300 µM and the EC50 (enterovirus D68) is reported as 100 µM.
For `CCN(CC)CCNC(=O)c1cc(-c2ccncc2)nc2ccccc12`, the selectivity ratio [1] was 26.3, the CC50 (RD) was 174 µM and the EC50 (enterovirus D68) was 6.6 µM.
`CCN(CC)CCNC(=O)c1cc(-c2ccccc2)nc2ccc(OC)cc12` showed a selectivity ratio [1] of 2.2, a CC50 (RD) of 27.5 µM and an EC50 (enterovirus D68) of 12.3 µM.
Work on `CCN(CC)CCNC(=O)c1cc(-c2ccc3c(c2)CCO3)nc2ccccc12` yielded a selectivity ratio [1] of 18.4, a CC50 (RD) of 29.5 µM and an EC50 (enterovirus D68) of 1.6 µM.
With `CC(C)Oc1cc(C(=O)NC2CCN(C)CC2)c2ccccc2n1` the selectivity ratio [1] was 5.7, the CC50 (RD) was 101 µM and the EC50 (enterovirus D68) was 17.8 µM.
In the case of `CN(C)CCCNC(=O)c1cc(-c2cccs2)nc2ccccc12`, the selectivity ratio [1] is reported as 57.9, the CC50 (RD) is reported as 40.5 µM and the EC50 (enterovirus D68) is reported as 0.7 µM.
`CN(C)CCNC(=O)c1cc(-c2ccccc2)nc2ccc(F)cc12` gave a selectivity ratio [1] of 64.7, a CC50 (RD) of 38.8 µM and an EC50 (enterovirus D68) of 0.6 µM.
Work on `CCN(CC)CCNC(=O)c1cc(-c2ccc(COC)cc2)nc2ccccc12` yielded a selectivity ratio [1] of 2.7, a CC50 (RD) of 46.6 µM and an EC50 (enterovirus D68) of 17.4 µM.
`CC(C)Oc1cc(C(=O)NCCN(C)C)c2ccccc2n1` showed a selectivity ratio [1] of 22.6, a CC50 (RD) of 38.5 µM and an EC50 (enterovirus D68) of 1.7 µM.
With `CCN(CC)CCNC(=O)c1cc(-c2ccc(CN3CCOCC3)cc2)nc2ccccc12` the CC50 (RD) was 79.2 µM and the EC50 (enterovirus D68) was > 80 µM.
Work on `CCN(CC)CCNC(=O)c1cc(-c2ccc(Cl)s2)nc2ccccc12` yielded a selectivity ratio [1] of 7.6, a CC50 (RD) of 6.1 µM and an EC50 (enterovirus D68) of 0.8 µM.
For `CCN(CC)CCNC(=O)c1cc(-c2cnn(C)c2)nc2ccccc12`, the CC50 (RD) was 251 µM and the EC50 (enterovirus D68) was > 100 µM.
With `CC(C)Oc1cc(C(=O)NCCN2CCOCC2)c2ccccc2n1` the selectivity ratio [1] was > 14.3, the CC50 (RD) was > 250 µM and the EC50 (enterovirus D68) was 17.5 µM.
`CCN(CC)CCNC(=O)c1cc(-c2cccc(OC)c2)nc2ccccc12` showed a selectivity ratio [1] of 22.8, a CC50 (RD) of 36.5 µM and an EC50 (enterovirus D68) of 1.6 µM.
Work on `Cc1ccc2c(c1)c1c3n2CCNC3CCC1` (centres undefined) yielded a CC50 (RD) of 19 µM and an EC50 (enterovirus D68) of 8.4 µM.
With `N=C(N)NC(=O)c1cc(-c2ccccc2)nc2ccccc12` the selectivity ratio [1] was > 7.2, the CC50 (RD) was > 250 µM and the EC50 (enterovirus D68) was 34.7 µM.
`CN(C)CCCNC(=O)c1cc(-c2ccccc2)nc2ccccc12` gave a selectivity ratio [1] of 12.8, a CC50 (RD) of 44.9 µM and an EC50 (enterovirus D68) of 3.5 µM.
Work on `CCN(CC)CCNC(=O)c1cc(OCC(F)(F)F)nc2ccccc12` yielded a selectivity ratio [1] of 9.5, a CC50 (RD) of 33.1 µM and an EC50 (enterovirus D68) of 3.5 µM.
With `CCN(CC)CCNC(=O)c1cc(-c2ccccc2)nc2ccc(F)cc12` the selectivity ratio [1] was 19.2, the CC50 (RD) was 24.9 µM and the EC50 (enterovirus D68) was 1.3 µM.
Compound `CCN(CC)CCNC(=O)c1cc(-c2cnc(N(C)C)nc2)nc2ccccc12` has a selectivity ratio [1] of 3, a CC50 (RD) of 74.2 µM and an EC50 (enterovirus D68) of 24.6 µM.
Work on `O=C(NCCN1CCCC1)c1cc(-c2ccccc2)nc2ccccc12` yielded a selectivity ratio [1] of 117, a CC50 (RD) of 46.7 µM and an EC50 (enterovirus D68) of 0.4 µM.
With `CCC(CC)Oc1cc(C(=O)NCCN(CC)CC)c2ccccc2n1` the CC50 (RD) was 9.5 µM and the EC50 (enterovirus D68) was > 10 µM.
In the case of `CCN(CC)CCNC(=O)c1cc(-c2c(C)noc2C)nc2ccccc12`, the CC50 (RD) is reported as 129 µM and the EC50 (enterovirus D68) is reported as > 50 µM.
In the case of `CN(C)c1ccc(NC(=O)c2cc(-c3ccccc3)nc3ccccc23)cc1`, the selectivity ratio [1] is reported as > 3.5, the CC50 (RD) is reported as > 350 µM and the EC50 (enterovirus D68) is reported as > 100 µM.
With `CCN(CC)CCNC(=O)c1cc(-c2ccnn2C)nc2ccccc12` the selectivity ratio [1] was 3.7, the CC50 (RD) was 133 µM and the EC50 (enterovirus D68) was 36.3 µM.
In the case of `CCN(CC)CCNC(=O)c1cc(-c2ccn[nH]2)nc2ccccc12`, the selectivity ratio [1] is reported as 6.8, the CC50 (RD) is reported as 132 µM and the EC50 (enterovirus D68) is reported as 19.4 µM.
`CCN(CC)CCNC(=O)c1cc(-c2ccsc2)nc2ccccc12` gave a selectivity ratio [1] of 46.9, a CC50 (RD) of 46.9 µM and an EC50 (enterovirus D68) of 1 µM.
With `CCOCCOc1cc(C(=O)NCCN(CC)CC)c2ccccc2n1` the selectivity ratio [1] was 11.8, the CC50 (RD) was 144 µM and the EC50 (enterovirus D68) was 12.2 µM.
With `CC(C)Oc1cc(C(=O)N2CCN(C)CC2)c2ccccc2n1` the CC50 (RD) was > 300 µM and the EC50 (enterovirus D68) was > 100 µM.
`CCC(C)Oc1cc(C(=O)NCCN(CC)CC)c2ccccc2n1` (centres undefined) gave a selectivity ratio [1] of 5.6, a CC50 (RD) of 15.7 µM and an EC50 (enterovirus D68) of 2.8 µM.
With `CCCOc1cc(C(=O)NCCN(CC)CC)c2ccccc2n1` the selectivity ratio [1] was 9.5, the CC50 (RD) was 46.7 µM and the EC50 (enterovirus D68) was 4.9 µM.
Work on `CN(C)CCNC(=O)c1cc(-c2ccccc2)nc2ccc(Cl)cc12` yielded a selectivity ratio [1] of 11.9, a CC50 (RD) of 14.3 µM and an EC50 (enterovirus D68) of 1.2 µM.
`CC(C)Oc1cc(C(=O)NCCN2CCCC2)c2ccccc2n1` showed a selectivity ratio [1] of 21.7, a CC50 (RD) of 36.9 µM and an EC50 (enterovirus D68) of 1.7 µM.
Work on `CCN(CC)CCNC(=O)c1cc(OC2CCCC2)nc2ccccc12` yielded a selectivity ratio [1] of 1.7, a CC50 (RD) of 11.7 µM and an EC50 (enterovirus D68) of 6.8 µM.
Work on `CCN(CC)CCNC(=O)c1cc(-c2ccoc2)nc2ccccc12` yielded a selectivity ratio [1] of 81.7, a CC50 (RD) of 122 µM and an EC50 (enterovirus D68) of 1.5 µM.
`CCN(CC)CCCNC(=O)c1cc(-c2ccccc2)nc2ccccc12` gave a selectivity ratio [1] of 4.7, a CC50 (RD) of 45.4 µM and an EC50 (enterovirus D68) of 9.6 µM.
In the case of `COc1ccc2nc(-c3ccccc3)cc(C(=O)NCCN(C)C)c2c1`, the selectivity ratio [1] is reported as 3.9, the CC50 (RD) is reported as 31.8 µM and the EC50 (enterovirus D68) is reported as 8.1 µM.
For `CCN(CC)CCNC(=O)c1cc(OC)nc2ccccc12`, the selectivity ratio [1] was > 4.8, the CC50 (RD) was > 250 µM and the EC50 (enterovirus D68) was 52.5 µM.
In the case of `CCOc1cc(C(=O)NCCN(CC)CC)c2ccccc2n1`, the selectivity ratio [1] is reported as 27.9, the CC50 (RD) is reported as 165 µM and the EC50 (enterovirus D68) is reported as 5.9 µM.
With `CCN(CC)CCNC(=O)c1cc(/C=C/c2ccccc2)nc2ccccc12` the selectivity ratio [1] was 14.4, the CC50 (RD) was 11.5 µM and the EC50 (enterovirus D68) was 0.8 µM.
With `O=C(NC1CN2CCC1CC2)c1cc(-c2ccccc2)nc2ccccc12` (centres undefined) the selectivity ratio [1] was 13.3, the CC50 (RD) was 46.5 µM and the EC50 (enterovirus D68) was 3.5 µM.
For `CCN(CC)CCNC(=O)c1cc(-c2ccc(-c3ccccc3)cc2)nc2ccccc12`, the CC50 (RD) was 9.8 µM and the EC50 (enterovirus D68) was > 10 µM.
`O=C(NCCCn1ccnc1)c1cc(-c2cccs2)nc2ccccc12` showed a selectivity ratio [1] of 6.3, a CC50 (RD) of 55.7 µM and an EC50 (enterovirus D68) of 8.9 µM.
`CCN(CC)CCNC(=O)c1cc(-c2cnc(OC)nc2)nc2ccccc12` showed a selectivity ratio [1] of 2, a CC50 (RD) of 174 µM and an EC50 (enterovirus D68) of 87.6 µM.
In the case of `CCN(CC)CCNC(=O)c1cc(-c2ccccc2OC)nc2ccccc12`, the selectivity ratio [1] is reported as 5.5, the CC50 (RD) is reported as 75.9 µM and the EC50 (enterovirus D68) is reported as 13.9 µM.
For `CCN(CC)CCNC(=O)c1cc(-c2ccccc2)nc2ccc(Cl)cc12`, the selectivity ratio [1] was 7.1, the CC50 (RD) was 13.5 µM and the EC50 (enterovirus D68) was 1.9 µM.
`CCN(CC)CCNC(=O)c1cc(-c2cccs2)nc2ccccc12` showed a selectivity ratio [1] of 62.3, a CC50 (RD) of 37.4 µM and an EC50 (enterovirus D68) of 0.6 µM.
Work on `CC(C)Oc1cc(C(=O)NCCN)c2ccccc2n1` yielded a selectivity ratio [1] of 42.5, a CC50 (RD) of 149 µM and an EC50 (enterovirus D68) of 3.5 µM.
`CCN(CC)CCNC(=O)c1cc(OCC2CC2)nc2ccccc12` gave a selectivity ratio [1] of 5.4, a CC50 (RD) of 38.5 µM and an EC50 (enterovirus D68) of 7.1 µM.
Work on `CC(C)Oc1cc(C(=O)NCCCN(C)C)c2ccccc2n1` yielded a selectivity ratio [1] of 10.7, a CC50 (RD) of 122 µM and an EC50 (enterovirus D68) of 11.4 µM.
For `CCN(CC)CCNC(=O)c1cc(OC(C)C)nc2ccccc12`, the selectivity ratio [1] was 44.5, the CC50 (RD) was 111 µM and the EC50 (enterovirus D68) was 2.5 µM.
In the case of `CCN(CC)CCNC(=O)c1cc(-c2ccccc2)nc2ccccc12`, the selectivity ratio [1] is reported as 56.4, the CC50 (RD) is reported as 45.1 µM and the EC50 (enterovirus D68) is reported as 0.8 µM.
In the case of `CC(C)Oc1cc(C(=O)NCCN2CCN(C)CC2)c2ccccc2n1`, the selectivity ratio [1] is reported as 3.4, the CC50 (RD) is reported as 88.8 µM and the EC50 (enterovirus D68) is reported as 25.9 µM.
For `CCN(CC)CCNC(=O)c1cc(-c2ccc3c(c2)OCCO3)nc2ccccc12`, the selectivity ratio [1] was 5.5, the CC50 (RD) was 49.9 µM and the EC50 (enterovirus D68) was 9 µM.
Compound `CCN(CC)CCNC(=O)c1cc(OCc2ccccc2)nc2ccccc12` has a selectivity ratio [1] of 12.3, a CC50 (RD) of 13.5 µM and an EC50 (enterovirus D68) of 1.1 µM.
With `NNC(=O)c1cc(-c2cccs2)nc2ccccc12` the selectivity ratio [1] was > 8.4, the CC50 (RD) was > 100 µM and the EC50 (enterovirus D68) was 11.9 µM.
